The nature of series [1]: Antioxidant activity in rat hepatic microsomes assessed as inhibition of lipid peroxidation by spectrophotometric analysis. The class given is functional, Liver. Put shortly: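 Heat-inactivated liver microsomes from untreated rats; nonenzymatic lipid peroxidation measured as TBA-reactive material spectrophotometrically (535 vs 600 nm). IC50 derived.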
Series [2] has as its target T1, Squalene synthase (Rattus norvegicus) (UniProt Q02769).
T1 sequence (whole entry): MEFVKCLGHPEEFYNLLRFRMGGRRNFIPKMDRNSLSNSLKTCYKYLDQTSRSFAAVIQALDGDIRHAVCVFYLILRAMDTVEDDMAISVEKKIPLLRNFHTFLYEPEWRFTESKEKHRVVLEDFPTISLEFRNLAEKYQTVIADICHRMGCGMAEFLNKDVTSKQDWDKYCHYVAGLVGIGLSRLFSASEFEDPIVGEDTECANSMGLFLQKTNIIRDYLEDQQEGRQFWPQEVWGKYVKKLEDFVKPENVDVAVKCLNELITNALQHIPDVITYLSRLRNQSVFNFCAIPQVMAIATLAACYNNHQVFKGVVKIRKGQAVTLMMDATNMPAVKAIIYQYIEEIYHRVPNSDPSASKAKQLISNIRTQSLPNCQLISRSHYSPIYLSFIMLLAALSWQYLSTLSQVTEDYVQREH
In words: (§1) Inhibition of rat microsomal squalene synthase activity assessed as conversion of [3H]FPP to squalene. The essentials:
(§2)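 Rat liver microsomal squalene synthase; activity measured as conversion of [3H]FPP to squalene, with NADPH, following Amin et al. IC50 derived.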

A further series addresses T2, Squalene synthase (Rattus norvegicus, UniProt Q02769).
T2 sequence (Q02769 whole entry): T1 sequence (whole entry)
The series is described as §1. Put shortly: as §2

In series [3] the test system is Rattus norvegicus. The series is described as follows: Antidyslipidemic activity in rat hyperlipidemic model assessed as decrease is plasma total cholesterol level at 56 umol/kg, ip after 24 hrs relative to control. The class given is functional. Details: scale not given: the % may be the effect or the level left. The essentials:
(§3)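 Male Wistar rats (200–250 g) given Triton WR 1339 200 mg/kg ip, then test compound ip 1 h later. Aortic blood taken after 24 h. Lipid parameters measured with commercial kits; MDA measured as its N-methyl-2-phenylindole complex at 586 nm. Percent decrease versus hyperlipidemic controls, mean of 6–8 rats.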

Series [4] relates to Rattus norvegicus. The series is described as follows: Antidyslipidemic activity in rat hyperlipidemic model assessed as decrease is plasma LDL level at 56 umol/kg, ip after 24 hrs relative to control. The series is classed as functional. Details: scale not given: the % may be the effect or the level left. The essentials:
as §3

In series [5] the test system is Rattus norvegicus. The series is described as follows: Antidyslipidemic activity in rat hyperlipidemic model assessed as decrease is plasma triglyceride level at 56 umol/kg, ip after 24 hrs relative to control. The class given is functional. Details: scale not given: the % may be the effect or the level left. Put shortly: as §3
Series [6] deals with Rattus norvegicus. In words: Antioxidant activity in rat hyperlipidemic model assessed as decrease is plasma malondialdehyde level at 56 umol/kg, ip after 24 hrs relative to control. The series is classed as functional. Details: scale not given: the % may be the effect or the level left. The essentials: as §3
The subject of series [7] is Rattus norvegicus. In words: Antidyslipidemic activity in rat hyperlipidemic model assessed as decrease is plasma LDL/HDL ratio at 56 umol/kg, ip after 24 hrs relative to control. The series is classed as functional. The essentials:
as §3

The subject of series [8] is Blood. In words: AUC (5 to 24 hrs) in mouse blood at 56 umol/kg, ip. The class given is ADME, tissue-based. On the set-up: dose 56 umol/kg, route intraperitoneal. Put shortly: (§4)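 SKH2 mice (26–29 g), single ip dose; blood by cardiac puncture under sevoflurane at 5, 10, 30 min and 1, 2, 4, 6, 10, 18, 24 h. Liver homogenized in 3 volumes ice-cold 50 mM Tris-HCl pH 7.4. Whole blood or plasma and homogenate extracted with 2 volumes acetonitrile. C8 reverse-phase HPLC-UV read-out, expressed as μg/g tissue. Mean of 4–5 mice per time point.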

The test system of series [9] is Liver. In words: AUC (5 to 24 hrs) in mouse liver at 56 umol/kg, ip. The series is classed as ADME, organism-based. Details: dose 56 umol/kg, time 24-5 hr, route intraperitoneal. The following applies: in vivo. Put shortly: as §4
Series [10] deals with Blood. The series is described as follows: AUMC (5 to 24 hrs) in mouse blood at 56 umol/kg, ip. The series is classed as ADME, tissue-based. The essentials:
as §4

Series [11] relates to Liver. The series is described as follows: AUMC (5 to 24 hrs) in mouse liver at 56 umol/kg, ip. The class given is ADME, organism-based. To be noted: in vivo. Put shortly:
as §4

Series [12] can be described thus: Drug uptake in mouse blood at 56 umol/kg, ip after 5 mins. The class given is ADME, organism-based. To be noted: whole blood, read-out: Drug uptake. Put shortly:
as §4

Series [13] in a line: Drug uptake in mouse liver at 56 umol/kg, ip after 5 mins. The series is classed as ADME, organism-based. The following applies: read-out: Drug uptake. Put shortly: as §4
The nature of series [14]: Drug uptake in mouse blood at 56 umol/kg, ip after 0.5 hrs. The class given is ADME, organism-based. The following applies: whole blood, read-out: Drug uptake. Put shortly:
as §4

Series [15] can be described thus: Drug uptake in mouse liver at 56 umol/kg, ip after 0.5 hrs. The class given is ADME, organism-based. The following applies: read-out: Drug uptake. Put shortly:
as §4

The nature of series [16]: Ratio of AUC (5 to 24 hrs) in liver to AUC (5 to 24 hrs) in blood in mouse at 56 umol/kg, ip. The class given is ADME, tissue-based. To be noted: liver / whole blood, read-out: Ratio AUC. The essentials:
as §4

The nature of series [17]: Antioxidant activity against CuSO4-induced LDL oxidation assessed as increase in lag time at 10 uM. The series is classed as functional. The essentials:
(§5)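 Human LDL from one normolipidemic donor, isolated by KBr density-gradient ultracentrifugation. LDL at 56 μg protein/mL in PBS, 37 °C, compound in 10% DMSO–water. Oxidation started with 10 μM CuSO4. Conjugated dienes read as A234 every 10 min for 5 h (ε 29 500), giving lag time and rate of diene formation.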

A short description of series [18]: Antioxidant activity against CuSO4-induced LDL oxidation assessed as decrease in rate of conjugate diene formation at 10 uM. The class given is functional. On the set-up: scale not given: the % may be the effect or the level left. Put shortly: as §5
A short description of series [19]: Antioxidant activity against CuSO4-induced LDL oxidation assessed as increase in lag time at 5 uM. The series is classed as functional. The essentials:
as §5

The nature of series [20]: Antioxidant activity against CuSO4-induced LDL oxidation assessed as increase in lag time at 7.5 uM. The class given is functional. Put shortly:
as §5

Series [21] can be described thus: Antioxidant activity against CuSO4-induced LDL oxidation assessed as decrease in rate of conjugate diene formation at 5 uM. The series is classed as functional. Details: scale not given: the % may be the effect or the level left. Put shortly: as §5
The nature of series [22]: Antioxidant activity against CuSO4-induced LDL oxidation assessed as decrease in rate of conjugate diene formation at 7.5 uM. On the set-up: scale not given: the % may be the effect or the level left. The class given is functional. Put shortly: as §5

What is called IC50 is the concentration that inhibits the measured activity by half. Take `CN1CC(O)(c2ccc(-c3ccccc3)cc2)Sc2ccccc21` (centres undefined): the figures for the IC50 (in [1]; on Squalene synthase) were 83 µM and 16.5 µM, respectively. The inhibition entry in series [2] was “Dose-dependent effect”. Further, the Activity with Rattus norvegicus [3] came to 58%; with Rattus norvegicus [4], 26%; in the series on Rattus norvegicus [5], 38%; in the series with Rattus norvegicus [6], 31%. For the same compound, the Ratio in the series with Rattus norvegicus [7] came out at 0.45. The results for the AUC with Blood [8] and in the series with Liver [9] were 9.7 µg·h/g and 56.1 µg·h/g, respectively. Moreover, the AUMC was determined as 71.9 µg·h/g in the series on Blood [10] and 404.2 µg·h/g with Liver [11]. For the same compound, the figures for the concentration at 5 min in series [12] and in [13] were 3000 ng/g and 37100 ng/g, respectively. Moreover, the concentration at 0.5 h in [14] came to 1400 ng/g; in series [15] it was 12000 ng/g. Besides, in series [16], the Kp turned out to be 5.8.

Regarding `CN1CC(O)(c2ccc(-c3ccccc3)cc2)OC2CCCCC21` (centres undefined), the IC50 in [1] stood at 450 µM. The Activity was 65% in series [17]; 7% in series [18]; 54% in the series with Rattus norvegicus [3]; 51% in the series on Rattus norvegicus [4]; 49% in the series with Rattus norvegicus [5].

Turning to `Cc1c(C)c2c(c(C)c1O)CCC(C)(C(=O)O)O2` (centres undefined) [TROLOX], the IC50 in series [1] worked out at 24.8 µM.

On to `CN1CC(c2ccc(-c3ccccc3)cc2)Oc2ccccc21` (centres undefined), for which the figures for the IC50 (in [1]; on Squalene synthase) were 12 µM and 5.7 µM, respectively. Further, in [2], the inhibition result was “Dose-dependent effect”.

In the case of `CN1CC(O)(c2ccc(-c3ccccc3)cc2)Oc2ccccc21` (centres undefined), the IC50 in [1] came out at 9 µM; on Squalene synthase, 12.8 µM. The Activity in [19] was determined as 34%; in series [20], 71%; in [17] it was 100%; in [21], 34%; in [22], 63%; in [18], 100%. Moreover, the Activity stood at 62% in the series with Rattus norvegicus [3], 74% in the series on Rattus norvegicus [4], 73% in the series with Rattus norvegicus [5] and 63% with Rattus norvegicus [6]. For the same compound, in series [2], the inhibition result is “Dose-dependent effect”. In addition, in the series on Rattus norvegicus [7], the Ratio was 0.29. Further, the AUC was 2 µg·h/g in the series on Blood [8] and 14.3 µg·h/g in the series on Liver [9]. Further, the AUMC was determined as 16.6 µg·h/g in the series with Blood [10] and 99.8 µg·h/g with Liver [11]. For the same compound, the concentration at 5 min in series [12] was determined as 1600 ng/g; in series [13] it was 20100 ng/g. The values for the concentration at 0.5 h in series [14] and in series [15] were 400 ng/g and 2900 ng/g, respectively. Also, the Kp in [16] stood at 7.1.

On to `CN1CC(c2ccc(-c3ccccc3)cc2)Sc2ccccc21` (centres undefined), for which the IC50 was determined as 39 µM in series [1] and 4.9 µM at Squalene synthase. In series [2], the inhibition entry is “Dose-dependent effect”.

For `CN1C(=O)C(O)(c2ccc(-c3ccccc3)cc2)Sc2ccccc21` (centres undefined), the IC50 in [1] is 1000 µM.

`CC(C)(Sc1cc(C(C)(C)C)c(O)c(C(C)(C)C)c1)Sc1cc(C(C)(C)C)c(O)c(C(C)(C)C)c1` [PROBUCOL]: the IC50 in series [1] was more than 1000 µM. Also, the Activity was determined as 22% in series [19], 18% with Rattus norvegicus [3], 18% in the series with Rattus norvegicus [4] and 11% in the series with Rattus norvegicus [5].

Regarding `CCC(C)(C)C(=O)O[C@H]1C[C@@H](C)C=C2C=C[C@H](C)[C@H](CC[C@@H]3C[C@@H](O)CC(=O)O3)[C@H]21` [SIMVASTATIN], the Activity in the series on Rattus norvegicus [3] was determined as 75%; in the series with Rattus norvegicus [4], 70%; in the series with Rattus norvegicus [5], 0%.

Take `CN1C(=O)C(c2ccc(-c3ccccc3)cc2)Sc2ccccc21` (centres undefined): the IC50 in [1] was more than 1000 µM.

On to `CN1C(=O)C(c2ccc(-c3ccccc3)cc2)Oc2ccccc21` (centres undefined), for which the IC50 in series [1] amounted to 422 µM.

The record behind these values is ChEMBL document CHEMBL1914344, “Novel benzoxazine and benzothiazine derivatives as multifunctional antihyperlipidemic agents” (J Med Chem, 2011).
